Source: ChEMBL document CHEMBL4138071, “Synthesis, antioxidant and antitumoral activities of 5'-arylchalcogeno-3-aminothymidine (ACAT) derivatives” (Medchemcomm, 2017)
Activity calls are given as the source filed them. The calls are words filed in the database; no cut-off is given here.

Legend:
[1] = Antioxidant activity assessed as DPPH radical scavenging activity at 1 mM incubated for 90 mins; assay type: functional
Summary of the method: (§1)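 Each compound mixed with 0.3 mM DPPH in ethanol. Most tests used 1 mM compound; the concentration curve covered final 0 - 1 mM. Absorbance at 518 nm was read every 30 min for 180 min. BHT served as positive control.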

5637 [2] = assay: Antiproliferative activity in human 5637 cells assessed as inhibition of cell growth incubated for 48 hrs by MTT assay; assay type: functional, cell-based; conditions: Homo sapiens, 5637, 48 h
Summary of the method: (§2)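 Bladder carcinoma 5637 cells in log phase were grown in DMEM with 10% FBS at 37 °C, 5% CO2. They were seeded at 2 x 10^4 per well and treated 24 and 48 h, with DMSO up to 0.5% as vehicle. MTT was added for 3 h and A492 read. Inhibition = (1 − Abs treated/Abs control) x 100. Results are mean ± SEM.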

[3] = Antioxidant activity assessed as inhibition of Fe2+-induced phosphatidylcholine oxidation at 200 uM […] by TBARS assay; assay type: functional
[4] = Thiol peroxidase-like activity assessed as induction of hydrogen peroxide decomposition at 450 uM using benzenethiol incubated for 20 mins; assay type: functional
Summary of the method: (§3)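 This is a GPx-mimetic assay using benzenethiol (2.5 mM) instead of glutathione. The mix held ethanol, compound at final 0 - 450 μM or DMSO blank, and hydrogen peroxide (2.3 mM).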

[5] = Antioxidant activity assessed as inhibition of Fe2+-induced phosphatidylcholine oxidation incubated for 1 hr by TBARS assay; assay type: functional
Mus musculus [6] = assay: Toxicity in Swiss mouse assessed as effect on food intake level at 100 umol/kg, sc measured over 7 days; assay type: organism-based; conditions: in vivo, 168 h
Summary of the method: (§4)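 Adult male Swiss mice were randomized into two groups, n = 4 each. They received a subcutaneous injection of 100 μmol/kg compound or DMSO vehicle (1 mL/kg).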

Mus musculus [7] = assay: Hepatic toxicity in Swiss mouse assessed as effect on ALT level at 100 umol/kg, sc after 7 days; assay type: organism-based; conditions: in vivo, 168 h; summary of the method: as §4
5637 [8] = assay: Antiproliferative activity in human 5637 cells assessed as inhibition of cell growth at 6.25 to 12.5 uM incubated for 48 hrs by MTT assay; assay type: functional; summary of the method: as §2
[9] = Toxicity in human leukocytes assessed as reduction in cell viability at 100 uM incubated for 3 hrs; assay type: cell-based
Summary of the method: (§5)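 Human leukocytes were isolated (2 x 10^6/mL) and incubated 3 h in Hank's buffer with 10% human plasma. Controls were DMSO 0.5% vehicle and 1 mM t-butyl hydroperoxide as positive control.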

[10] = Toxicity in Swiss mouse assessed as mortality level at 100 umol/kg, sc measured over 7 days; assay type: organism-based; conditions: in vivo, read-out: Activity; summary of the method: as §4
Mus musculus [11] = assay: Renal toxicity in Swiss mouse assessed as effect on urea level at 100 umol/kg, sc after 7 days; assay type: organism-based; conditions: in vivo, 168 h; summary of the method: as §4
5637 [12] = assay: Cell cycle arrest in human 5637 cells assessed as increase in accumulation at S phase at 12.5 uM by propidium iodide staining based flow cytometry; assay type: functional
Summary of the method: (§6)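 5637 cells were seeded at 1x10^5 and synchronized 24 h in serum-free medium. They were then treated 24 h at 12,5 µM. DNA content was measured by propidium iodide staining with a kit and flow cytometry.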

5637 [13] = assay: Cell cycle arrest in human 5637 cells assessed as increase in accumulation at subG1 phase at 12.5 uM by propidium iodide staining based flow cytometry; assay type: functional; summary of the method: as §6
5637 [14] = assay: Antiproliferative activity in human 5637 cells assessed as inhibition of cell growth incubated for 24 hrs by MTT assay; assay type: functional, cell-based; conditions: Homo sapiens, 5637, 24 h; summary of the method: as §2
Mus musculus [15] = assay: Toxicity in Swiss mouse assessed as effect on body weight level at 100 umol/kg, sc measured over 7 days; assay type: organism-based; conditions: in vivo, 168 h; summary of the method: as §4
Mus musculus [16] = assay: Toxicity in Swiss mouse assessed as effect on kidney to body weight ratio level at 100 umol/kg, sc after 7 days; assay type: organism-based; conditions: in vivo, 168 h; summary of the method: as §4
Mus musculus [17] = assay: Toxicity in Swiss mouse assessed as effect on brain to body weight ratio level at 100 umol/kg, sc after 7 days; assay type: organism-based; conditions: in vivo, 168 h; summary of the method: as §4
[18] = Antioxidant activity assessed as DPPH radical scavenging activity at 0.1 mM measured at >180 mins; assay type: functional; summary of the method: as §1
[19] = Antioxidant activity assessed as DPPH radical scavenging activity at 0.25 mM measured at 104.7 +/- 10.0 mins; assay type: functional; summary of the method: as §1
Mus musculus [20] = assay: Toxicity in Swiss mouse assessed as effect on liver to body weight ratio level at 100 umol/kg, sc after 7 days; assay type: organism-based; conditions: in vivo, 168 h; summary of the method: as §4
[21] = Antioxidant activity assessed as DPPH radical scavenging activity at 0.5 mM measured at 77.3 +/- 10.3 mins; assay type: functional; summary of the method: as §1
Mus musculus [22] = assay: Toxicity in Swiss mouse assessed as effect on water intake level at 100 umol/kg, sc measured over 7 days; assay type: organism-based; conditions: in vivo, 168 h; summary of the method: as §4
Mus musculus [23] = assay: Toxicity in Swiss mouse assessed as effect on spleen to body weight ratio level at 100 umol/kg, sc after 7 days; assay type: organism-based; conditions: in vivo, 168 h; summary of the method: as §4
Mus musculus [24] = assay: Hepatic toxicity in Swiss mouse assessed as effect on AST level at 100 umol/kg, sc after 7 days; assay type: organism-based; conditions: in vivo, 168 h; summary of the method: as §4
[25] = Thiol peroxidase-like activity assessed as induction of hydrogen peroxide decomposition at 55 to 225 uM using benzenethiol in presence of thiophenol incubated for 20 mins; assay type: functional; summary of the method: as §3
5637 [26] = assay: Cell cycle arrest in human 5637 cells assessed as reduction in accumulation at G1 phase at 12.5 uM by propidium iodide staining based flow cytometry; assay type: functional; summary of the method: as §6
Mus musculus [27] = assay: Toxicity in Swiss mouse assessed as appearance of overt toxic signs at 100 umol/kg, sc measured over 7 days; assay type: organism-based; conditions: in vivo, 168 h; summary of the method: as §4
5637 [28] = assay: Antiproliferative activity in human 5637 cells assessed as inhibition of cell growth at 6.25 to 12.5 uM incubated for 24 hrs by MTT assay; assay type: functional; summary of the method: as §2
Mus musculus [29] = assay: Renal toxicity in Swiss mouse assessed as effect on creatinine level at 100 umol/kg, sc after 7 days; assay type: organism-based; conditions: in vivo, 168 h; summary of the method: as §4
[30] = Antioxidant activity assessed as DPPH radical scavenging activity at 1 mM measured at 38.7 +/- 8.9 mins; assay type: functional; summary of the method: as §1
[31] = Toxicity in human leukocytes assessed as reduction in cell viability at 1 mM incubated for 3 hrs; assay type: cell-based; conditions: 1000 µM; summary of the method: as §5
[32] = Thiol peroxidase-like activity assessed as induction of hydrogen peroxide decomposition at 50 to 250 uM using benzenethiol incubated for 20 mins; assay type: functional; summary of the method: as §3
[33] = Antioxidant activity assessed as DPPH radical scavenging activity at 0.5 mM measured at 21.33 +/- 0.6 mins; assay type: functional
Summary of the method: (§7)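 DPPH (0.3 mM) in ethanol was mixed with the test compound at final concentrations of 0–1 mM. Absorbance at 518 nm was read every 30 min for 180 min. BHT served as the positive control.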

[34] = Antioxidant activity assessed as DPPH radical scavenging activity at 0.25 mM measured at 22.5 +/- 0.87 mins; assay type: functional; summary of the method: as §7

Cc1cn([C@H]2C[C@H](N)[C@@H](CSc3ccc(Cl)cc3)O2)c(=O)[nH]c1=O
inhibition [1]: inactive | IC50 5637 [2]: > 100 µM | inhibition [3]: inactive

Cc1ccc([Se]C[C@H]2O[C@@H](n3cc(C)c(=O)[nH]c3=O)C[C@@H]2N)cc1
inhibition [1]: inactive | IC50 5637 [2]: > 100 µM | Activity [4]: Active | inhibition [3]: inactive

Cc1c(C)c2c(c(C)c1O)CC[C@@](C)(CCC[C@H](C)CCC[C@H](C)CCCC(C)C)O2 [ALPHA-TOCOPHEROL]
IC50 [5]: 35.3 µM

Cc1cn([C@H]2C[C@H](N)[C@@H](C[Se]c3ccccc3)O2)c(=O)[nH]c1=O
inhibition [1]: inactive | IC50 5637 [2]: > 100 µM | Activity [4]: Active | inhibition [3]: inactive

COc1ccc([Se]C[C@H]2O[C@@H](n3cc(C)c(=O)[nH]c3=O)C[C@@H]2N)cc1
inhibition [1]: inactive | IC50 5637 [2]: > 100 µM | Activity [4]: Active | inhibition [3]: inactive

Cc1cn([C@H]2C[C@H](N)[C@@H](C[Te]c3ccccc3)O2)c(=O)[nH]c1=O
Activity (Mus musculus [6]): Non-Toxic | Activity (Mus musculus [7]): Non-Toxic | growth inhibition (GI) 5637 [8]: >50% | Activity [9]: Non-Toxic | mortality at 168 h [10]: 25% | Activity (Mus musculus [11]): Non-Toxic | Activity 5637 [12]: Active | Activity 5637 [13]: inactive | IC50 5637 [14]: 6.61 µM | Activity (Mus musculus [15]): Non-Toxic | Activity (Mus musculus [16]): Non-Toxic | inhibition [1]: Active | IC50 5637 [2]: 7.94 µM | Activity (Mus musculus [17]): Non-Toxic | inhibition [18]: 50% | inhibition [19]: 50% | Activity (Mus musculus [20]): Non-Toxic | inhibition [21]: 50% | IC50 [5]: 4.67 µM | Activity (Mus musculus [22]): Non-Toxic | Activity [4]: Active | Activity (Mus musculus [23]): Non-Toxic | Activity (Mus musculus [24]): Non-Toxic | inhibition [3]: Active | Activity [25]: Active | Activity 5637 [26]: Active | Activity (Mus musculus [27]): Non-Toxic | growth inhibition (GI) 5637 [28]: >50% | Activity (Mus musculus [29]): Non-Toxic | inhibition [30]: 50%

Cc1ccccc1[Se]C[C@H]1O[C@@H](n2cc(C)c(=O)[nH]c2=O)C[C@@H]1N
inhibition [1]: inactive | IC50 5637 [2]: > 100 µM | Activity [4]: Active | inhibition [3]: inactive

CC(C)(C)OO [TERT-BUTYL HYDROPEROXIDE]
Activity [31]: 40%

Cc1cn([C@H]2C[C@H](N)[C@@H](CSc3ccccc3)O2)c(=O)[nH]c1=O
inhibition [1]: inactive | IC50 5637 [2]: > 100 µM | inhibition [3]: inactive

c1ccc([Se][Se]c2ccccc2)cc1
IC50 [5]: 233 µM | Activity [32]: Active

COc1ccc(SC[C@H]2O[C@@H](n3cc(C)c(=O)[nH]c3=O)C[C@@H]2N)cc1
inhibition [1]: inactive | IC50 5637 [2]: > 100 µM | Activity [4]: Active | inhibition [3]: inactive

Cc1cc(C(C)(C)C)c(O)c(C(C)(C)C)c1
inhibition [33]: 50% | inhibition [34]: 50%

Cc1ccc(SC[C@H]2O[C@@H](n3cc(C)c(=O)[nH]c3=O)C[C@@H]2N)cc1
inhibition [1]: inactive | IC50 5637 [2]: > 100 µM | inhibition [3]: inactive

Cc1cn([C@H]2C[C@H](N)[C@@H](C[Se]c3ccc(Cl)cc3)O2)c(=O)[nH]c1=O
inhibition [1]: inactive | IC50 5637 [2]: > 100 µM | inhibition [3]: inactive

Cc1cn([C@H]2C[C@H](N=[N+]=[N-])[C@@H](CO)O2)c(=O)[nH]c1=O [ZIDOVUDINE]
IC50 5637 [14]: 129 µM

O=c1c2ccccc2[se]n1-c1ccccc1
Activity [32]: Active
